Measurements published in ChEMBL document CHEMBL4118164, “Discovery of (E)-1-amino-4-phenylbut-3-en-2-ol derivatives as novel neuraminidase inhibitors” (Bioorg Med Chem Lett, 2018).

Target: Neuraminidase (Influenza A virus, UniProt B4URF0)
Assay: Inhibition of Influenza A H1N1 virus neuraminidase activity preincubated for 2 mins followed by MUNANA substrate addition measured after 30 mins by […]
In short: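 Test compounds were dissolved in DMSO as stock solutions and diluted with assay buffer to four concentrations, spaced tenfold apart. Neuraminidase inhibition was measured with a commercial neuraminidase-inhibitor screening kit using a fluorescent read-out. IC50 values are means of three or more experiments.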

Sequence of Neuraminidase (B4URF0 whole entry): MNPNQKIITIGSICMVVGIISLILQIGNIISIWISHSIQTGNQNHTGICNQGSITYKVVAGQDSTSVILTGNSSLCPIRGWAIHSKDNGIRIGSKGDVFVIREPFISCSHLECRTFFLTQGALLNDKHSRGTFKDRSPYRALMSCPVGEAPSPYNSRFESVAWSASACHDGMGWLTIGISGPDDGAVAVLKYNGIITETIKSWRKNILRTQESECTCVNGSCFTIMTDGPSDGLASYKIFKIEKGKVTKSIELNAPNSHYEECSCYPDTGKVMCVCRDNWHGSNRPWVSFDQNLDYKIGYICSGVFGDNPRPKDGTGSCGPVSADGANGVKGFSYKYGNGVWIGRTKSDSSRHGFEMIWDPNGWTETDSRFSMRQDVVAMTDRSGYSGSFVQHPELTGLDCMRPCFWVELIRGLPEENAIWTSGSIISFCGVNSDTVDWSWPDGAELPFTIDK

SMILES | IC50
N#Cc1ccc(S(=O)(=O)NCC(O)/C=C/c2ccccc2)cc1 (stereo unspecified) | 11.4 µM
CC(C)(C)OC(=O)NCC(O)/C=C/c1ccccc1 (stereo unspecified) | 106 µM
COc1ccccc1S(=O)(=O)NCC(O)/C=C/c1ccccc1 (stereo unspecified) | 8 µM
NCC(O)/C=C/c1ccccc1 (stereo unspecified) [listing 1 of 2 here] | 207 µM
O=S(=O)(NCC(O)/C=C/c1ccccc1)c1ccc(F)cc1 (stereo unspecified) | 7.9 µM
N#Cc1ccc(C(=O)NCC(/C=C/c2ccccc2)OC(=O)c2ccc(C#N)cc2)cc1 (stereo unspecified) | 33 µM
COc1ccc(S(=O)(=O)NCC(O)/C=C/c2ccccc2)cc1 (stereo unspecified) | 6.4 µM
O=S(=O)(NCC(O)/C=C/c1ccccc1)c1ccc(Br)cc1 (stereo unspecified) | 9.4 µM
O=S(=O)(NCC(O)/C=C/c1ccccc1)c1ccc(OCc2ccccc2)cc1 (stereo unspecified) | 11.1 µM
NCC(O)/C=C/c1ccccc1 (stereo unspecified) [listing 2 of 2 here] | 214 µM
COc1cccc(S(=O)(=O)NCC(O)/C=C/c2ccccc2)c1 (stereo unspecified) | 7.2 µM
CC(C)(C)OC(=O)/N=C(\NCC(O)/C=C/c1ccccc1)NC(=O)OC(C)(C)C (stereo unspecified) | 103 µM
Cc1ccc(S(=O)(=O)NCC(O)/C=C/c2ccccc2)cc1 (stereo unspecified) | 7.6 µM
N#Cc1ccc(CN(Cc2ccc(C#N)cc2)CC(O)/C=C/c2ccccc2)cc1 (stereo unspecified) | 49.8 µM
NCC(O)c1ccccc1 (stereo unspecified) | 870 µM
Cc1ccc(CN(Cc2ccc(C)cc2)CC(O)/C=C/c2ccccc2)cc1 (stereo unspecified) | 50.7 µM
COC(=O)c1ccc(S(=O)(=O)NCC(O)/C=C/c2ccccc2)cc1 (stereo unspecified) | 13.3 µM
COc1ccccc1C(O)CN (stereo unspecified) | 5200 µM
Cc1ccc(C(=O)NCC(/C=C/c2ccccc2)OC(=O)c2ccc(C)cc2)cc1 (stereo unspecified) | 61.5 µM
OC(/C=C/c1ccccc1)CN(Cc1ccc(C(F)(F)F)cc1)Cc1ccc(C(F)(F)F)cc1 (stereo unspecified) | 32.8 µM
COC(=O)c1ccc(C(=O)NCC(/C=C/c2ccccc2)OC(=O)c2ccc(C(=O)OC)cc2)cc1 (stereo unspecified) | 40.5 µM
O=S(=O)(NCC(O)/C=C/c1ccccc1)c1ccccc1 (stereo unspecified) | 7.6 µM
NCC(O)c1ccsc1 (stereo unspecified) | 8900 µM
OC(/C=C/c1ccccc1)CN(Cc1ccccc1)Cc1ccccc1 (stereo unspecified) | 41.5 µM
O=S(=O)(NCC(O)/C=C/c1ccccc1)c1ccc(Cl)cc1 (stereo unspecified) | 9.2 µM
COc1cccc(C(O)CN)c1 (stereo unspecified) | 6100 µM
